Compound activity from PubChem.
Calb FLC: C. albicans growth modulation with fluconazole; C. albicans CaCi-2 (fluconazole-resistant clinical isolate) + fluconazole, Alamar Blue growth, 48 h; growth inhibition, % (no concentration beside the values); hit rate 0.57% among 300,000;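 active means growth inhibition above about 58% in most replicates, limit read from the data, passing the limit was not always enough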;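 further: all wells also contain fluconazole at 8 µg/ml as a sub-toxic cotreatment; 0% = median of DMSO wells and 100% = median of geldanamycin control wells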
Beta apoptosis: blocks beta cell apoptosis; hit rate 0.8% among 300,000; AID 435005; protection from apoptosis, % (test concentration not listed); INS-1E cytokine-induced death, ATP luminescence, 48 h; percent of positive-control rescue, neutral wells zero;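 active means Every replicate reaches about 75%, or at least half do and their mean reaches it too, limit read from the data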;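 further: 0% = cytokine-treated negative control wells and 100% = positive control rescue; higher means more ATP so stronger rescue from cytokine killing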
H9c2 TAG inh: triacylglycerol accumulation inhibition. H9c2 cells, Nile Red lipid (TAG) fluorescence; cells loaded with 200 µM oleic acid. inhibition, % at 12.5 µM. hit rate 0.66% among 230,000. AID 651582;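 active means pattern-corrected inhibition of lipid staining of at least 50% with the nuclear-stain viability signal not falling by more than 50%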;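 further: 0% = DMSO wells and 100% = triacsin C control wells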
Bfl-1 A1 inh: inhibitors of the anti-apoptotic protein A1, read as caspase activation. MEF A1-2A-BIM cells, Caspase-Glo 3/7 luminescence, 3 h; percent of clofoctol response, vehicle zero. caspase activation, % (concentration not given with the values). hit rate 0.066% among 330,000;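 active means over half of replicate activation scores above 10%, or exactly half above 10 with the replicate mean above 10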
CSC inhib: blocks cancer stem cells. hit rate 1.1% among 300,000. cancer stem cell-like cells viability, luminescence. inhibition, % at 7.5 µM. AID 2717; in the data active means inhibition above about 75%; tested in HMLE shEcad cells
T cruzi inh: T. cruzi replication inhibition | T. cruzi beta-gal in NIH3T3, luminescence, 90 h | inhibition, % (test concentration not listed) | hit rate 1.4% among 300,000;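 active means mean inhibition across valid replicates above about 55%, limit read from the data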;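 further: signal also drops with host cell toxicity which is not excluded here; 0% = plate median of DMSO wells and 100% = zero luminescence signal; higher percent means less beta-gal luminescence so fewer parasites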
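System – NIH/3T3 host cells with β-galactosidase reporter T. cruzi · Doses – single 50 nL compound addition per well in DMSO · Reagent – 5000 T. cruzi trypomastigotes/well · Medium – Low-serum DMEM with 2% FBS · Timing – ≥90 h infection period, 3 h prior cell attachment · Evaluation – parasite load inhibition, % · Technique – GalScreen luminescence, 60 min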
* hit, by the source's call. The list is not random: actives were taken first. Their share in the collection is about 3.1%.

`Cc1ccccc1N=C1SC(CC(=O)Nc2ccc3ccccc3c2)C(=O)N1Cc1ccccn1` (stereo unspecified) gave Calb FLC 1.4, Beta apoptosis 3.3, Bfl-1 A1 inh 0.8, CSC inhib 78.1* and T cruzi inh 41.5.
For CS(=O)(=O)N1CCN(c2ccccc2NC(=O)Nc2cccc(Cl)c2)CC1 the results were Calb FLC -1.9, Beta apoptosis -1.6, Bfl-1 A1 inh 0.1, CSC inhib -9.0 and T cruzi inh -7.0.
`O=C(Nc1c2ccccc2nc2ccccc12)C(Cl)(Cl)Cl` gave Calb FLC -2.1, Beta apoptosis inconclusive, H9c2 TAG inh 66.1*, Bfl-1 A1 inh -0.3 and T cruzi inh 21.8.
`CCN(CC)CCOc1cccc(C(C)C)c1` gave Calb FLC 0.2, Beta apoptosis -6.6, Bfl-1 A1 inh 1.7 and T cruzi inh 4.7.
CCN(CC(=O)Nc1ccc(NC(C)=O)cc1)CC(=O)Nc1cc(C)on1 was read as Beta apoptosis -2.9, H9c2 TAG inh 0.1, Bfl-1 A1 inh -0.2 and CSC inhib 0.7.
`O=C(Nc1ccc(Nc2ccncc2)cc1)c1ccc([N+](=O)[O-])cc1` gave Calb FLC -2.0, Beta apoptosis 22.0, Bfl-1 A1 inh inconclusive, CSC inhib 29.4 and T cruzi inh 32.7.
CCc1cc2c(=O)n(CCCOC)c(SCC(=O)Nc3oc(C)c4c(C)n[nH]c(=O)c34)nc2s1 was read as Calb FLC 12.7, Beta apoptosis -4.8, H9c2 TAG inh -13.0, Bfl-1 A1 inh -0.1, CSC inhib -6.7 and T cruzi inh 15.4.
For CC(OC(=O)c1ccc(S(=O)(=O)NCc2ccco2)cc1)C(=O)Nc1ccccc1 (stereo unspecified) the results were Beta apoptosis 3.0, H9c2 TAG inh 1.3, Bfl-1 A1 inh -1.5 and CSC inhib 2.1.
`COC(=O)c1c(C(=O)OC)c2c(-c3ccccc3)cc3cccc1n32` gave H9c2 TAG inh -15.6.
O=C(N/N=C/c1cc(Br)c(O)c(Br)c1)c1cc2c(ccc3ccccc32)o1 was read as Calb FLC 109.0*, Beta apoptosis 4.2, H9c2 TAG inh 15.4, Bfl-1 A1 inh -1.7 and CSC inhib -3.2.
Screening CCc1nc(N=C(N)N)nc2ccccc12 returned Calb FLC -19.5, Beta apoptosis -2.0, Bfl-1 A1 inh 0.5, CSC inhib 5.6 and T cruzi inh inconclusive.
`CCn1c(=O)c2cc(C(=O)N(C)c3ccccc3F)sc2c2ccccc21` gave Calb FLC 12.6, Beta apoptosis 13.6, H9c2 TAG inh -7.2, Bfl-1 A1 inh 0.2, CSC inhib 55.4 and T cruzi inh 68.5*.
CC1=CC(C)[C@H](/C=N/n2c(=O)[nH]c3c([nH]c4ccc(C)cc43)c2=O)C(C)C1 (stereo partly specified) was read as Calb FLC -3.2, Beta apoptosis 25.3, H9c2 TAG inh 35.3, Bfl-1 A1 inh 2.5, CSC inhib 87.3* and T cruzi inh 6.6.
CC(=O)C(C(c1ccccc1)c1c[nH]c2ccccc12)[N+](=O)[O-] (stereo unspecified) was read as Calb FLC 0.6, Beta apoptosis -1.9, Bfl-1 A1 inh -0.9, CSC inhib 71.2 and T cruzi inh -0.7.
`O=C(/C=C/c1ccc([N+](=O)[O-])cc1)NCc1cccnc1` gave Calb FLC 7.4, Beta apoptosis 95.3*, H9c2 TAG inh -15.6, Bfl-1 A1 inh -0.5, CSC inhib -14.1 and T cruzi inh -10.2.
`O=C(O)CC(CC(=O)Nc1ccc(-n2ccc(C(F)(F)F)n2)cc1)c1ccccc1` (stereo unspecified) gave Calb FLC -1.8, Beta apoptosis -10.5, H9c2 TAG inh 6.2, Bfl-1 A1 inh -0.2, CSC inhib -7.6 and T cruzi inh -8.0.
For Cc1cccn2c(/C=N/OCc3cccc(F)c3)c(-c3ccc(Cl)cc3)nc12 the results were Calb FLC 0.6, Beta apoptosis 5.3, H9c2 TAG inh 10.2, Bfl-1 A1 inh -1.8, CSC inhib 84.9* and T cruzi inh 22.2.
For COC(=O)C1CN(C(=O)COc2cc(C)cc(C)c2)c2ccccc2O1 (stereo unspecified) the results were Calb FLC -4.4, Beta apoptosis -5.1, Bfl-1 A1 inh 1.1, CSC inhib 4.3 and T cruzi inh -7.5.
For COc1ccccc1NC(c1cccnc1)c1ccc2cccnc2c1O (stereo unspecified) the results were Calb FLC 81.6*, Beta apoptosis 14.1, Bfl-1 A1 inh -0.7, CSC inhib 40.1 and T cruzi inh 40.5.
